Mdm2 MdmX PPI: human Mdm2/MdmX binding inhibition. 330,000 tested, 3% active. O15151+Q00987. inhibition, % at 8 µM. SaOS-2 split-luciferase Mdm2/MdmX complementation, luminescence;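 active means inhibition of at least 50% at 8 µM in the primary screen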
SKKanGAS inh: blocks kanamycin growth of S. pyogenes SKKanGAS strain. BacTiter-Glo, 6 h. inhibition, % at 7.5 µM. 300,000 tested, 1.3% active;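 active means mean replicate score, as percent of positive control median, at least 50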;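 further: strain carries kanamycin resistance gene driven by streptokinase promoter and grows in 40 µg/ml kanamycin; loss of luminescence reflects streptokinase promoter inhibition or plain growth inhibition; 0% = median of DMSO wells and 100% = positive control at its reference dose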
T cruzi inh: blocks replication of Trypanosoma cruzi; T. cruzi beta-gal in NIH3T3, luminescence, 90 h; inhibition, % (test concentration not listed); 300,000 tested, 1.4% active; AID 1885;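 active means mean inhibition across valid replicates above about 55%, limit read from the data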;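 further: signal also drops with host cell toxicity which is not excluded here; 0% = plate median of DMSO wells and 100% = zero luminescence signal; higher percent means less beta-gal luminescence so fewer parasites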
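System: NIH/3T3 fibroblasts plus reporter T. cruzi. Medium: DMEM plus 2% FBS. Probe or stimulus: 5000 reporter trypomastigotes per well. Compound: single 50 nL compound addition per well in DMSO. Incubation: co-culture of at least 90 h after 3 h attachment. Detection: GalScreen β-gal luminescence, detergent lysis, 60 min. Evaluation: parasite load inhibition, %.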
aSyn UTR inh: MLPCN primary screen, SNCA 5' untranslated region; alpha-synuclein 5'UTR reporter, inhibitor activity; inhibition, % (tested at 7.5 µM); 300,000 tested, 0.82% active; AID 1813; in the data active means inhibition above about 60%;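 further: H4 neuroglioblastoma cells stably carrying SNCA 5'UTR luciferase fusion; 0% = DMSO wells and 100% = positive control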
CSC inhib: cancer stem cell inhibition | cancer stem cell-like cells viability, luminescence | inhibition, % at 7.5 µM | 300,000 tested, 1.1% active | AID 2717; in the data active means inhibition above about 75%; tested in HMLE shEcad cells
Mdm2-MdmX conf: human Mdm2/MdmX binding inhibition, confirmed. inhibition, % at 8 µM. luminescent assay. shares compounds with Mdm2 MdmX PPI. 10,000 tested, 55% active; in the data active means inhibition above about 40%
FLuc counter: counter-screen for Mdm2/MdmX inhibitors: full-length luciferase | shares compounds with Mdm2 MdmX PPI | SaOS-2 full-length luciferase counterscreen, luminescence | inhibition, % at 8 µM | 6,200 tested, 77% active;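 active means mean inhibition at 8 µM reaching about 37%, which flags the compound as non-specific, limit read from the data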;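 further: p53-null SaOS-2 cells with luciferase driven by a doxycycline-inducible promoter; compound on cells about two nights before reading with doxycycline added after day one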
Active calls of the source: *; / = no result given. The list is not random: actives were taken first. Their share in the collection is about 5.4%.

SMILES | Mdm2 MdmX PPI | SKKanGAS inh | T cruzi inh | aSyn UTR inh | CSC inhib | Mdm2-MdmX conf | FLuc counter
COc1ccc(NC(=O)c2ccc(C)cc2)c[n+]1[O-] | / | -1.3 | -4.7 | -34.5 | -8.7 | / | /
CCCC(=O)N1CCN(c2ccc(NC(=O)c3ccc([N+](=O)[O-])o3)cc2)CC1 | / | 6.1 | 37.9 | 39.6 | / | / | /
N=c1c(C(=O)NCC2CCCO2)cc2c(=O)n3ccccc3nc2n1Cc1ccccc1Cl (stereo unspecified) | 64.1* | 2.9 | -0.1 | 8.4 | -12.1 | 25.9 | /
Nc1ccc(NC(=O)c2ccccc2)c2c1C(=O)c1ccccc1C2=O | 51.6* | 2.4 | -6.0 | -36.4 | 10.9 | 52.5* | 71.7*
COC(=O)Nc1sccc1C(=O)Nc1sccc1C(=O)OC | 60.9* | 3.5 | -3.8 | 22.7 | -12.7 | 12.2 | /
COC(=O)NCC(c1ccco1)N1CCN(c2ccccc2)CC1 (stereo unspecified) | 17.7 | -5.4 | 17.5 | -4.3 | -11.7 | / | /
O=C(CSc1nc2ccccc2c(=O)n1-c1ccccc1)N1CCCc2ccccc21 | 6.0 | 4.0 | 15.7 | 37.9 | -0.7 | / | /
O=C(CCCN1C(=O)/C(=C/c2cccs2)SC1=S)Nc1cccc(O)c1 | 88.7* | 6.1 | 12.5 | -27.0 | 35.9 | 79.7* | 73.0*
CCOC(=O)c1cnn(-c2nc(-c3ccc(F)cc3)cs2)c1C(F)(F)F | 6.9 | 38.8 | 15.3 | -0.7 | 8.6 | / | /
C/C(=N\NC(=O)C(O)c1ccccc1)c1ccc(Br)s1 (stereo unspecified) | 11.5 | -3.0 | -16.5 | -26.2 | -0.5 | / | /
CNc1nc(C)c([N+](=O)[O-])c(Nc2ccc(OC)cc2)n1 | 27.2 | 37.9 | -0.7 | 28.0 | -11.8 | / | /
Cc1ccc(/C=N/NS(=O)(=O)c2ccc([N+](=O)[O-])cc2)o1 | 20.0 | 10.4 | 0.7 | 21.7 | -16.5 | / | /
O=C(NCc1nc2ccccc2[nH]1)C1=C[C@H](C2CCCCC2)C[C@H](OCc2ccc(CO)cc2)O1 | 68.1* | 32.9 | 37.5 | 31.7 | 20.9 | 44.0* | 66.9*
O=C(OCN1C(=O)c2ccccc2C1=O)c1cc(S(=O)(=O)N2CCOCC2)ccc1F | 12.9 | / | / | / | / | / | /
COc1ccc(NC(=O)CN(C)C(=O)c2cnc(Cl)c(Cl)c2)cc1 | -4.4 | 10.6 | -12.5 | 31.3 | -8.3 | / | /
Cn1c(/C=C/c2ccc([N+](=O)[O-])o2)nc2ccccc2c1=O | 90.7* | 47.7 | 66.9* | 97.9* | 110.0* | 69.8* | 52.5*
Nc1nc(SCc2ccc(Cl)cc2Cl)nc2nc3c(cc12)CCCC3 | 57.4* | 11.8 | 26.2 | -9.4 | 23.2 | 24.9 | /
CCOC(=O)c1sc(NC(=O)c2cccc(S(=O)(=O)N3CCc4ccccc43)c2)c(C#N)c1C | 89.1* | 24.3 | 3.1 | 25.1 | 44.1 | 30.4 | /
O=C(COc1ccc2ccccc2c1)Nc1ccc(Br)cc1C(=O)O | / | 41.5 | -7.9 | 27.0 | -3.5 | / | /
CCN(CC)CCNC(=O)c1ccc(NC(=O)c2cn(-c3ccc(F)cc3)nc2-c2cccc(OC)c2)cc1 | 96.4* | -14.2 | 65.0* | 10.2 | 20.9 | 58.2* | 27.9
O=C(CS(=O)CC(=O)N(CC(=O)NC1CCCC1)c1ccc2c(c1)OCCO2)Nc1ccc(F)cc1 (stereo unspecified) | 5.5 | -5.1 | 7.2 | 14.6 | -13.7 | / | /
CC1CCN(c2ccc(-c3cccs3)nn2)CC1 | 55.0* | 14.2 | -5.5 | 101.5* | 32.4 | 63.6* | 40.4*
Cc1cc(-c2nc(-c3ccc(C(C)(C)C)cc3)no2)no1 | -87.5 | -1.1 | 1.8 | -170.5 | -7.3 | / | /
COc1cccc(C(=O)Nc2ncc3c(n2)CC(c2ccc(OC)cc2OC)CC3=O)c1 (stereo unspecified) | 59.4* | 6.8 | -47.1 | -3.9 | / | 51.0* | 56.7*
CCOC(=O)/C=c1\s/c(=C\c2ccc(-c3ccccc3)cc2)c(=O)n1CC(=O)NCc1ccc2c(c1)OCO2 | 83.8* | -1.9 | 3.0 | 13.4 | 7.8 | 9.3 | /
N=c1c(C(=O)NCC2CCCO2)cc2c(=O)n3ccccc3nc2n1Cc1ccccc1 (stereo unspecified) | 3.1 | 4.8 | 12.3 | -5.9 | -13.3 | / | /
COc1ccc2[nH]c3c(c2c1)CCN1C(=O)C(CC(=O)NCc2cccc(C(F)(F)F)c2)C[C@H](C(=O)N2CCCCC2)[C@@]31C (stereo partly specified) | 47.3 | / | / | / | / | / | /
Cc1ccc2c(c1)sc(-c1ccc(N(C)C)cc1)[n+]2C | 79.2* | 0.9 | 61.8* | 3.9 | 42.6 | 78.8* | 47.0*
O=C(N/N=C/c1sc(N2CCOCC2)nc1-c1ccccc1)c1cccc(S(=O)(=O)N2CCOCC2)c1 | 75.6* | 30.2 | 37.1 | 86.5* | 24.5 | 69.7* | 42.7*

Bioassay records from PubChem BioAssay.
